Measured values: ChEMBL document CHEMBL1123134, “Diterpenoid sweeteners. Synthesis and sensory evaluation of stevioside analogues with improved organoleptic properties” (1985)

Experiments:
Type in all cases: functional
Homo sapiens [1] = species: Homo sapiens; test: Sensory evaluation was done at a concentration of 650 p.p.m. against property of bitterness.
Procedure, shortened: (§1)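 Aqueous sample solutions were tasted at about pH 7, so carboxylic acids were in ionized form.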

Homo sapiens [2] = species: Homo sapiens; test: Sensory evaluation was done for sweetness at a concentration of 650 p.p.m. against sample intensity relative to 10% sucrose.
Procedure, shortened: (§2)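 Sweetness tasted in solutions held near pH ~7, so carboxylic acids are ionized. Potency is reported two ways: on a weight basis (Pw) and on a molar basis (Pm).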

Homo sapiens [3] = species: Homo sapiens; test: Sensory evaluation was done at a concentration of 650 p.p.m. against property of sweetness.; procedure, shortened: as §1
Homo sapiens [4] = species: Homo sapiens; test: Sensory evaluation was done for sweetness at a concentration of 650 p.p.m. against compound potency calculated on a molar basis.; procedure, shortened: as §2
Homo sapiens [5] = species: Homo sapiens; test: Sensory evaluation was done for sweetness at a concentration of 650 p.p.m. against compound potency calculated on weight basis.; procedure, shortened: as §2
Homo sapiens [6] = species: Homo sapiens; test: Sensory evaluation was done at a concentration of 650 p.p.m. against other properties.; procedure, shortened: as §1
Homo sapiens [7] = species: Homo sapiens; test: Sensory evaluation was done for sweetness at a concentration of 534 p.p.m. against compound potency calculated on weight basis.; procedure, shortened: as §2
Homo sapiens [8] = species: Homo sapiens; test: Sensory evaluation was done at a concentration of 534 p.p.m. against other properties.; procedure, shortened: as §1
Homo sapiens [9] = species: Homo sapiens; test: Sensory evaluation was done for sweetness at a concentration of 534 p.p.m. against sample intensity relative to 10% sucrose.; procedure, shortened: as §2
Homo sapiens [10] = species: Homo sapiens; test: Sensory evaluation was done at a concentration of 534 p.p.m. against property of bitterness.; procedure, shortened: as §1
Homo sapiens [11] = species: Homo sapiens; test: Sensory evaluation was done for sweetness at a concentration of 534 p.p.m. against compound potency calculated on a molar basis.; procedure, shortened: as §2
Homo sapiens [12] = species: Homo sapiens; test: Sensory evaluation was done at a concentration of 534 p.p.m. against property of sweetness.; procedure, shortened: as §1
Homo sapiens [13] = species: Homo sapiens; test: Sensory evaluation was done for sweetness at a concentration of 1000 p.p.m. against sample intensity relative to 10% sucrose.; procedure, shortened: as §1
Homo sapiens [14] = species: Homo sapiens; test: Sensory evaluation was done at a concentration of 1000 p.p.m. against other properties.; procedure, shortened: as §1
Homo sapiens [15] = species: Homo sapiens; test: Sensory evaluation was done for sweetness at a concentration of 1000 p.p.m. against compound potency calculated on a molar basis.
Procedure, shortened: (§3)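 Solutions were tasted at about pH 7. Sweetness potency was expressed two ways: Pw, calculated on a weight basis, and Pm, calculated on a molar basis.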

Homo sapiens [16] = species: Homo sapiens; test: Sensory evaluation was done at a concentration of 1000 p.p.m. against property of bitterness.; procedure, shortened: as §1
Homo sapiens [17] = species: Homo sapiens; test: Sensory evaluation was done for sweetness at a concentration of 1000 p.p.m. against compound potency calculated on weight basis.; procedure, shortened: as §3
Homo sapiens [18] = species: Homo sapiens; test: Sensory evaluation was done at a concentration of 1000 p.p.m. against property of sweetness.; procedure, shortened: as §1
Homo sapiens [19] = species: Homo sapiens; test: Sensory evaluation was done at a concentration of 615 p.p.m. against other properties.; procedure, shortened: as §1
Homo sapiens [20] = species: Homo sapiens; test: Sensory evaluation was done for sweetness at a concentration of 615 p.p.m. against compound potency calculated on a molar basis.; procedure, shortened: as §2
Homo sapiens [21] = species: Homo sapiens; test: Sensory evaluation was done at a concentration of 615 p.p.m. against property of bitterness.; procedure, shortened: as §1
Homo sapiens [22] = species: Homo sapiens; test: Sensory evaluation was done for sweetness at a concentration of 615 p.p.m. against sample intensity relative to 10% sucrose.; procedure, shortened: as §2
Homo sapiens [23] = species: Homo sapiens; test: Sensory evaluation was done at a concentration of 615 p.p.m. against property of sweetness.; procedure, shortened: as §1
Homo sapiens [24] = species: Homo sapiens; test: Sensory evaluation was done for sweetness at a concentration of 615 p.p.m. against compound potency calculated on weight basis.; procedure, shortened: as §2

Row | SMILES | Sensory evaluation (Homo sapiens [1]) | Ip (Homo sapiens [2]) | Sensory evaluation (Homo sapiens [3]) | Pm (Homo sapiens [4]) | Pw (Homo sapiens [5]) | Sensory evaluation (Homo sapiens [6]) | other results
1 | C=C1C[C@@]23CC[C@H]4[C@@](C)(CCC[C@@]4(C)C(=O)OC(CCN)C(=O)O)[C@@H]2CC[C@]1(O[C@@H]1O[C@@H](CO)[C@@H](O)[C@H](O)[C@@H]1O[C@@H]1O[C@@H](CO)[C@@H](O)[C@H](O)[C@@H]1O)C3 (stereo partly specified) | 18 | 1.1 | 79 | 360 | 170 | 3 | 
2 | C=C1C[C@@]23CC[C@H]4[C@@](C)(CCC[C@@]4(C)C(=O)OCCCS(=O)(=O)[O-])[C@@H]2CC[C@]1(O[C@H]1O[C@H](CO)[C@@H](O)[C@H](O)[C@H]1O[C@@H]1O[C@H](CO)[C@@H](O)[C@H](O)[C@H]1O)C3.[Na+] |  |  |  |  |  |  | Pw (Homo sapiens [7]): 160; Sensory evaluation (Homo sapiens [8]): 4; Ip (Homo sapiens [9]): 0.8; Sensory evaluation (Homo sapiens [10]): 4; Pm (Homo sapiens [11]): 360; Sensory evaluation (Homo sapiens [12]): 92
3 | C=C1C[C@@]23CC[C@H]4[C@@](C)(CCC[C@@]4(C)C(=O)OCCCCS(=O)(=O)[O-])[C@@H]2CC[C@]1(O[C@@H]1O[C@@H](CO)[C@@H](O)[C@H](O)[C@@H]1O[C@@H]1O[C@@H](CO)[C@@H](O)[C@H](O)[C@@H]1O)C3.[Na+] | 17 | 0.8 | 79 | 290 | 120 | 4 | 
4 | C=C1C[C@@]23CC[C@H]4[C@@](C)(CCC[C@@]4(C)C(=O)[O-])[C@@H]2CC[C@]1(O[C@@H]1O[C@@H](CO)[C@@H](O)[C@H](O)[C@@H]1O[C@@H]1O[C@@H](CO)[C@@H](O)[C@H](O)[C@@H]1O)C3.[Na+] [Steviolbioside] |  |  |  |  |  |  | Ip (Homo sapiens [13]): 1; Sensory evaluation (Homo sapiens [14]): 0; Pm (Homo sapiens [15]): 190; Sensory evaluation (Homo sapiens [16]): 35; Pw (Homo sapiens [17]): 100; Sensory evaluation (Homo sapiens [18]): 65
5 | C=C1C[C@@]23CC[C@H]4[C@@](C)(CCC[C@@]4(C)C(=O)OCCC(N)C(=O)O)[C@@H]2CC[C@]1(O[C@@H]1O[C@@H](CO)[C@@H](O)[C@H](O)[C@@H]1O[C@@H]1O[C@@H](CO)[C@@H](O)[C@H](O)[C@@H]1O)C3 (stereo partly specified) |  |  |  |  |  |  | Sensory evaluation (Homo sapiens [19]): 5; Pm (Homo sapiens [20]): 420; Sensory evaluation (Homo sapiens [21]): 35; Ip (Homo sapiens [22]): 1.2; Sensory evaluation (Homo sapiens [23]): 60; Pw (Homo sapiens [24]): 200
6 | C=C1C[C@@]23CC[C@H]4[C@@](C)(CCC[C@@]4(C)C(=O)OCCCP(=O)([O-])O)[C@@H]2CC[C@]1(O[C@@H]1O[C@@H](CO)[C@@H](O)[C@H](O)[C@@H]1O[C@@H]1O[C@@H](CO)[C@@H](O)[C@H](O)[C@@H]1O)C3.[Na+] | 8 | 0.8 | 87 | 280 | 120 | 5 | 
